This note sets out measurements from ChEMBL document CHEMBL4725355, “Design, Synthesis, and Preclinical Evaluation of 3-Methyl-6-(5-thiophenyl)-1,3-dihydro-imidazo[4,5-b]pyridin-2-ones as Selective GluN2B Negative Allosteric Modulators for the Treatment of Mood Disorders” (J Med Chem, 2020).

A short description of data set [1]: Half life in monkey at 0.5 mg/kg, po by LC-MS/MS analysis. In kind it is ADME, organism-based, Macaca mulatta. The note with it: rhesus monkey, in vivo.
The nature of data set [2]: Tmax in Sprague-Dawley rat at 2.5 mg/kg, po by LC-MS/MS analysis. In kind it is ADME, organism-based. The note with it: in vivo.
A further data set has as its target T1, Cytochrome P450 1A2 (Homo sapiens, UniProt P05177).
T1 sequence (P05177 whole entry): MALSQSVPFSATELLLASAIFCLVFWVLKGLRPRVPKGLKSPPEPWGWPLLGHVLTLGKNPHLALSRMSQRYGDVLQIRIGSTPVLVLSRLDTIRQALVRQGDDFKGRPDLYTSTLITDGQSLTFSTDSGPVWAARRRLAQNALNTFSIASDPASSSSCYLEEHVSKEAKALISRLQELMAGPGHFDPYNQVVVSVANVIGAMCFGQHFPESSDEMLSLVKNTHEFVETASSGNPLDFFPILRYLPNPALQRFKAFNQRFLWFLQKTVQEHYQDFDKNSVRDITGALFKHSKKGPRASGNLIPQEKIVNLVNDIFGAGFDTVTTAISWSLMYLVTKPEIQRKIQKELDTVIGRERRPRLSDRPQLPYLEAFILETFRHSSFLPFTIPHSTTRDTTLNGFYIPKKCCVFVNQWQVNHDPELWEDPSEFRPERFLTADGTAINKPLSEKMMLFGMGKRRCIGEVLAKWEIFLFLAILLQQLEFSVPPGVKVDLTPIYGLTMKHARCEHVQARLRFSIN
Nature of the data set: Inhibition of CYP1A2 in human liver microsomes using phenacetin as substrate measured after 15 mins by LC-MS/MS analysis. In kind it is ADME. Put shortly: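 Human liver microsomes incubated with isoform-specific probe substrates and the test compound at concentrations up to 20 µM. IC50 derived from inhibition of metabolite formation; mean of two independent experiments, with known specific inhibitors as positive controls.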

Data set [3] in a line: Tmax in Sprague-Dawley rat at 125 mg/kg, po administered via gavage after 24 hrs using HPMC formulation by LC-MS/MS analysis. The following applies: in vivo. In kind it is ADME, organism-based. Put shortly:
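Single oral gavage of a 5% HPMC suspension at 125, 250, 500 or 1000 mg/kg to male Sprague Dawley rats, 3 per group. Plasma was sampled at 6 time points from 0.5 to 24 h.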

The nature of data set [4]: Ex vivo receptor occupancy at GluN2B in Sprague-Dawley rat assessed as 3-[3H] 1-(azetidin-1-yl)-2-[6-(4-fluoro-3-methyl-phenyl)pyrrolo[3,2-b]pyridin-1-yl]-ethanone labelling at 3 mg/kg, po measured after 6 hrs by autoradiography. In kind it is functional. Put shortly:
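Rats dosed orally at 3 mg/kg in 20% HP-β-CD; brains taken at 0.5, 2 and 6 h. Ex vivo autoradiography of brain slices with the ³H pyrrolo[3,2-b]pyridine GluN2B tracer. Labelling expressed relative to matching brain areas of vehicle-treated animals; n=2, ± SEM.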

Data set [5] in a line: AUC (infinity) in dog at 0.5 mg/kg, po by LC-MS/MS analysis. In kind it is ADME, organism-based, Canis lupus familiaris. Also noted: time infinity, route oral, dose 0.5 mg/kg. The note with it: in vivo.
Data set [6] in a line: Negative allosteric modulation of human GluN1a/GluN2C receptor expressed in CHO cells assessed as inhibition of glutamate and glycine-induced calcium flux preincubated for 5 mins followed by glutamate and glycine addition and measured after 5 mins by calcium 5 dye based FLIPR assay. It counts as cell-based. The essentials:
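Tet-On CHO T-Rex cells expressing hGluN1a with GluN2A, 2B, 2C or 2D, plated at 20,000 cells/well and induced 24 h before the assay in the presence of ketamine. Cells loaded 1 h at room temperature with Calcium 5 dye, pH 7.4 HEPES buffer. Compound added 5 min, then glutamate (~EC80) plus 10 µM glycine for 5 min; FLIPR fluorescence normalized to control wells. Three independent runs in duplicate (two for some).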
On the technique in general: Calcium flux is commonly read through the fluorescence of an indicator in the cells.

Data set [7] is described as follows: Cmax in Sprague-Dawley rat at 250 mg/kg, po administered via gavage after 24 hrs using nanosuspension formulation by LC-MS/MS analysis. It counts as ADME, organism-based. The following applies: in vivo. Also noted: route oral, time 24 hrs, dose 250 mg/kg. Put shortly: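 Single oral gavage dose to male Sprague Dawley rats, 3 per dose level. Vehicles were a standard suspension in 5% HPMC (125, 250, 500 or 1000 mg/kg) or a nanosuspension (API:polymer 4:1), with stock diluted in vehicle on the day of dosing (100, 250 or 500 mg/kg). Blood was sampled at time points from 0.5 to 24 h.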

A word on the half-life: it is the time needed for the level to fall by half in the phase considered. By Tmax is commonly meant the time at which the peak concentration occurs. One may read the IC50 as the point on the concentration scale where inhibition reaches its midpoint. As a reminder, the AUC(0-inf) is total exposure, with the tail of the curve extrapolated. As a reminder, the Cmax is the highest concentration seen after dosing.

For `Cn1c(=O)n(CC(=O)N2CCC2)c2cc(-c3ccc(C(F)(F)F)s3)cnc21`, the half-life in data set [1] is 60 min. Besides, the Tmax in data set [2] turned out to be 1.3 h; in data set [3], 2.7 h. Further, the results for the half-maximal inhibitory concentration (IC50) (against Cytochrome P450 1A2; in data set [6]) were over 50 µM and over 10 µM, respectively. For the same compound, the Occ in data set [4] stood at 31%. Also, the AUC(0-inf) in data set [5] came out at 268 ng·h/mL. The same compound showed a Cmax in data set [7] of 12500 ng/mL.
